From ChEMBL document CHEMBL5113556, “Benzo[d]isoxazole Derivatives as Hypoxia-Inducible Factor (HIF)-1α Inhibitors” (ACS Med Chem Lett, 2022)

What was measured:
[1] = tested on: HEK-293T; experiment: Downregulation of PDK1 mRNA expression in HEK293T cells measured after 24 hrs under hypoxia condition by RT-PCR analysis; details: Homo sapiens, dose 0.01-50 µM, DDE = dose-dependent effect
[2] = tested on: HEK-293T; experiment: Cytotoxicity against HEK293T cells at 50 uM; format: toxicity, cell-based; details: human
Outline: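 Cytotoxicity was read from the Renilla signal of the dual-luciferase reporter run in HEK293T cells (24 h transfection, then 24 h compound exposure) at concentrations up to 50 μM.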

[3] = biological target: Hypoxia-inducible factor 1-alpha (Homo sapiens, UniProt Q16665); experiment: Inhibition of HIF-1alpha (unknown origin) transcriptional activity expressed in HEK293T cells co-transfected with renilla and HRE-firelfly luciferase incubated for 24 hrs by dual luciferase reporter gene assay; format: cell-based
Outline: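 HEK293T cells were transfected for 24 h with HIF-1α (P2A), Renilla and HRE-firefly luciferase constructs, then exposed to test compounds for a further 24 h. The firefly signal (luciferin substrate) gave HIF-1 inhibition, normalized to the Renilla signal (coelenterazine substrate). Transcriptional activity was calculated by a formula given in the Supporting Information.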

[4] = Downregulation of VEGF protein expression in HEK293T cells at 50 uM measured after 24 hrs under […] condition by Western blot analysis relative to control; format: functional, Homo sapiens, HEK-293T
[5] = tested on: HEK-293T; experiment: Downregulation of VEGF mRNA expression in HEK293T cells measured after 24 hrs under hypoxia condition by RT-PCR analysis; details: Homo sapiens, dose 0.01-50 µM, DDE = dose-dependent effect

Sequence of Hypoxia-inducible factor 1-alpha (Q16665 whole entry): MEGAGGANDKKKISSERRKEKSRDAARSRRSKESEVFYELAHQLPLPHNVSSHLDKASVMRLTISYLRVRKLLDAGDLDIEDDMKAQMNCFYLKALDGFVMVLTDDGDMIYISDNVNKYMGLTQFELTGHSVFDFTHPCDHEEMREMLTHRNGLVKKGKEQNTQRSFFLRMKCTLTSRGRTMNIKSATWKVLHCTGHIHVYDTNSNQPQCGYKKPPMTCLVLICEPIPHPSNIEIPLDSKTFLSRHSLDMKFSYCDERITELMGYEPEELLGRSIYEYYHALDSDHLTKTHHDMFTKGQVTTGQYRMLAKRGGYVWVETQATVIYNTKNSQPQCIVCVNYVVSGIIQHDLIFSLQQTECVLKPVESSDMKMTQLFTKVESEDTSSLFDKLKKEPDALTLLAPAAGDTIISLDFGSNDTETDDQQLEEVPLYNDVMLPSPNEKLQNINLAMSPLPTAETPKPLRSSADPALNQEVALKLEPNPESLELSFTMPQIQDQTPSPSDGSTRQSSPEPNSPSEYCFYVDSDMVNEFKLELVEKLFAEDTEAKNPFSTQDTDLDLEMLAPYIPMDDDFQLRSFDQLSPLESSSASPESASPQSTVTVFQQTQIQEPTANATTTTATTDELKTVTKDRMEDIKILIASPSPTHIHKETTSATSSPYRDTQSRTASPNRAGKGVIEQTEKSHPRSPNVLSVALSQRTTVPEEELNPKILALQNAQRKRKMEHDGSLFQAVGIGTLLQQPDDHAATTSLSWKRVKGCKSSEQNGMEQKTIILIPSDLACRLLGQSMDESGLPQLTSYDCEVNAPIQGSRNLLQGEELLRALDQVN

SMILES | IC50 [3] [nM] | Activity [1] | Activity [2] | Activity [4] [%] | Activity [5]
CC(=O)c1ccc(NC(=O)c2noc3ccccc23)cc1 | 24 | Dde | Non-Toxic | 20 | Dde
O=C(Nc1ccccn1)c1noc2ccccc12 | 940 | – | Non-Toxic | – | –
O=C(Nc1ccccc1Cl)c1noc2ccccc12 | 2300 | – | Non-Toxic | – | –
COc1cccc(NC(=O)c2noc3ccccc23)c1 | 170 | – | Non-Toxic | – | –
O=C(Nc1cccc(-c2ccccc2)c1)c1noc2ccccc12 | 1700 | – | Non-Toxic | – | –
CCn1c2ccccc2c2cc(NC(=O)c3noc4ccccc34)ccc21 | 810 | – | Non-Toxic | – | –
COc1ccccc1NC(=O)c1noc2ccccc12 | 5500 | – | Non-Toxic | – | –
O=C(Nc1cccc(Cl)c1)c1noc2ccccc12 | 250 | – | Non-Toxic | – | –
COC(=O)c1ccc(O)c(NC(=O)COc2ccc(C34CC5CC(CC(C5)C3)C4)cc2)c1 | 2600 | – | Non-Toxic | – | –
O=C1CCCc2cc(NC(=O)c3noc4ccccc34)ccc21 | 640 | – | Non-Toxic | – | –
O=C(Nc1ccc(Cl)cc1)c1noc2ccccc12 | 41 | – | Non-Toxic | – | –
O=C(NCc1ccccc1)c1noc2ccccc12 | – | – | Non-Toxic | – | –
O=C(c1noc2ccccc12)N1CCCCC1 | – | – | Non-Toxic | – | –
CN(C)c1cccc(NC(=O)c2noc3ccccc23)c1 | 7400 | – | Non-Toxic | – | –
O=C(Nc1ccccc1)c1ccon1 | – | – | Non-Toxic | – | –
O=C(Nc1noc2ccccc12)c1ccccc1 | – | – | Non-Toxic | – | –
CN(C)c1ccccc1NC(=O)c1noc2ccccc12 | – | – | Non-Toxic | – | –

Continued by falling IC50 [3], values first:

IC50 [3] [nM] | SMILES | Activity [1] | Activity [2] | Activity [4] [%] | Activity [5]
10000 | O=C(Nc1ccncc1)c1noc2ccccc12 | – | Non-Toxic | – | –
5400 | O=C(NC1CCCCC1)c1noc2ccccc12 | – | Non-Toxic | – | –
640 | CC(=O)c1cccc(NC(=O)c2noc3ccccc23)c1 | – | Non-Toxic | – | –
480 | O=C(Nc1cccc([N+](=O)[O-])c1)c1noc2ccccc12 | – | Non-Toxic | – | –
310 | O=C(Nc1ccccc1)c1noc2ccccc12 | – | Non-Toxic | – | –
200 | COC(=O)c1cccc(NC(=O)c2noc3ccccc23)c1 | – | Non-Toxic | – | –
75 | O=C(Nc1ccc2ccccc2c1)c1noc2ccccc12 | – | Non-Toxic | – | –
42 | O=C(Nc1ccc2scnc2c1)c1noc2ccccc12 | – | Non-Toxic | – | –
40 | COc1ccc(NC(=O)c2noc3ccccc23)cc1 | – | Non-Toxic | – | –
24 | CN(C)c1ccc(NC(=O)c2noc3ccccc23)cc1 | Dde | Non-Toxic | – | Dde
